Source: the EternaBench riboswitch data

Tested on: MS2 coat protein
Test: apparent Kd, MS2 coat protein; higher = weaker binding; RNA-MaP array
How it was run: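 On an Illumina sequencing chip, sequenced DNA templates served for transcription of the designed RNAs, which were then bound at room temperature by fluorescently labeled MS2 coat protein at 1.5 nM to 3 μM, with or without input ligand. Apparent Kd is the median of the fits to each cluster's binding curve. Only designs measured on at least 10 clusters were kept.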

[1] = designed as: ON switch for flavin mononucleotide, no ligand
[2] = ligand present: flavin mononucleotide, designed as: ON switch for flavin mononucleotide
[3] = designed as: OFF switch for flavin mononucleotide, no ligand
[4] = ligand present: flavin mononucleotide, designed as: OFF switch for flavin mononucleotide
[5] = designed as: ON switch for theophylline, no ligand
[6] = ligand present: theophylline, designed as: ON switch for theophylline
[7] = designed as: ON switch for tryptophan, no ligand
[8] = ligand present: tryptophan, designed as: ON switch for tryptophan
[9] = designed as: OFF switch for tryptophan, no ligand
[10] = ligand present: tryptophan, designed as: OFF switch for tryptophan

ACGUGACACGAGAAGGGUCUUAAAUGUUGAUUGACAGGAUAUCGUUCCCACGAUACAUAGACGGACAUGAGGAUCACCCAUGUG
apparent Kd [1]: 85.8 nM
apparent Kd [2]: 30.3 nM

UUGCAGGCAGGAUAUACGGUAUAUAACAUGAGGAUCACCCAUGUUCUUCACGAUCCCUGCGUAGAAGGGCCACAUU
apparent Kd [3]: 4.96 nM
apparent Kd [4]: 5.25 nM

GCUUCACAUGAGGAUCACCCAUGUCCGGAUACCAGCUCUCCAGACAGCCCUUGGCAGCCGAGCGCCCGAUUAUAUACCCUAGGAG
apparent Kd [5]: 22 nM
apparent Kd [6]: 29.9 nM

AUUAAUUCAGGAUAUACAUGAGGAUCACCCAUGUGGCGAAAGAACAUAUAGGAAACAAGUAGAAGGGAAUAGAU
apparent Kd [3]: 17.9 nM
apparent Kd [4]: 16.4 nM

UACUGCAAACAGAAGGUUGGAAGUCGGUUCUCCAAAGGAUAUGUACAUGAGGAUCACCCAUGUGCGCAAAUCGCACAGAGGAGG
apparent Kd [3]: 14.6 nM
apparent Kd [4]: 36.9 nM

CUAGAACAUGAGGAUCACCCAUGUCAGGAUAUUCUUGGAUGCAUCCAAGCGAAAACAAGAAGAAGGGACGUAUA
apparent Kd [3]: 10.8 nM
apparent Kd [4]: 10.4 nM

UAAGAUUCUGUAGGAUAUCAAAUACAUGAGGAUCACCCAUGUAACCUGAUUUCUGAUCCUCAGUGUGAGAAGGACAAUUAAGCC
apparent Kd [3]: 22.1 nM
apparent Kd [4]: 21.2 nM

UGCGGACAUGAGGAUCACCCAUGUGCGGAUACCAGCAGCCGGCUCUGCCCUUGGCAGCCGCUACCCUUGCACGUUUAACGAUCCA
apparent Kd [5]: 37.8 nM
apparent Kd [6]: 36.7 nM

ACACAAACAGAAGGAUAUUUCACCAACAAGUCGAAAGAAGGUCUAGUACAUGAGGAUCACCCAUGUCUCAGUACAUCGCCGGUU
apparent Kd [3]: 33.7 nM
apparent Kd [4]: 30.9 nM

UUCAUUUAGGAGGAUAUUUAGGCAUGAGGGCUAAAAGAAGGCCUAACAUGAGGAUCACCCAUGUUUGGACUAGA
apparent Kd [3]: 5.51 nM
apparent Kd [4]: 7.4 nM

UACAUGAGGAUCACCCAUGUUAACGCUUAGAUGCAUCGACGUGAGGAUAUCGGGUUAAACCAGCACGAGAAGGCACAUCCAGAU
apparent Kd [1]: 34.5 nM
apparent Kd [2]: 20.2 nM

ACGAGCACCUCAGGAUAUGGAAAGGACUCUUCAUUGGCUACUCGAACAUGAGGAUCACCCAUGUUCCAGAAGGGAGGAGAAGCC
apparent Kd [3]: 7.07 nM
apparent Kd [4]: 11.6 nM

UCGAGUAAGGAGAAGGACUAAUGGACUCACAAAGUAGGAUAUCCUGAACAUGAGGAUCACCCAUGUUGAUGUAACAUGUACUGG
apparent Kd [1]: 118 nM
apparent Kd [2]: 80.1 nM

CGUAUAGCAGGAUAUACAUGAGGAUCACCCAUGUUUUUCGUUGUGUGGUGCCAAGCGUGUAGAAGGGCUUCCUC
apparent Kd [3]: 52.4 nM
apparent Kd [4]: 56.8 nM

CAUUGAGCAGCUGAUACCAGUGCCUGAACUUACAUGAGGAUCACCCAUGUAUGCCCAAAACACCCUUGGCAGCAGAGGAAGAUCG
apparent Kd [5]: 14.5 nM
apparent Kd [6]: 13.9 nM

CCAUGCGUUGAGAAGGUGCUCGGGAAUCCACAUGAGGAUCACCCAUGUUGACUAGUAAGGCAUCGCAAGGAUAUCAGCUAUCUC
apparent Kd [3]: 28.8 nM
apparent Kd [4]: 25.3 nM

ACGUGGCAACAUGAGGAUCACCCAUGUAAAGAUAAUGAUUACAGAAGGCCCGGAGGAAGGCAAAGGGAGGAUAUGUGUGCCUAC
apparent Kd [1]: 29.8 nM
apparent Kd [2]: 12.7 nM

UUGGUUGCAUAGAAGGUGAGAUAGGAUCUACAUGAGGAUCACCCAUGUGUUAUCCCAAUUAGAAUCAAGGAUAUAUUGGCUUAU
apparent Kd [1]: 19.1 nM
apparent Kd [2]: 15.7 nM

GCAGGCGAAGGAUAUACAUGAGGAUCACCCAUGUGUCAAACAAUAAUACCACUCAACUGUAGAAGGUCGGGCGA
apparent Kd [3]: 13.9 nM
apparent Kd [4]: 11.4 nM

CCUGGAUCAGAUCUUAAAGGCGGUUCUGAUACCAGUCUUUUCCGAGACCCUUGGCAGCAGAACACAUGAGGAUCACCCAUGUAAA
apparent Kd (designed as: OFF switch for theophylline, no ligand): 52.4 nM
apparent Kd (ligand present: theophylline, designed as: OFF switch for theophylline): 46.5 nM

GGCGAGACCCAGAAGGUUCGUCCGGAUCCGCGAUAAUACAUGAGGAUCACCCAUGUAAGACCGGGAAAGGAUAUGGGAACAGCG
apparent Kd [1]: 6.54 nM
apparent Kd [2]: 6.02 nM

AUGGACCCAAAGAAGGAGAUCUGGACGACCCAUCUAGGAUAUUUGGCGCGCCCAUCCACCUGCACAUGAGGAUCACCCAUGUCG
apparent Kd [1]: 11.9 nM
apparent Kd [2]: 9.55 nM

GCGUGGUAAGGAUAUGUGUACGUCCGGUAGUAUAGCGUACAACAGAAGGUACAUGAGGAUCACCCAUGUGUCCG
apparent Kd [3]: 7.03 nM
apparent Kd [4]: 7.94 nM

UGUAUAGCGGCAGGAUAUGAGAGUGUAGGUGCUUCAGAAGGGCCAUGUGACGCUUUAAAUGGGACACAUGAGGAUCACCCAUGU
apparent Kd [3]: 18 nM
apparent Kd [4]: 13.5 nM

GCUACACAUGAGGAUCACCCAUGUAUGCAUAGACGAGGAUAUAGACCACCUCCCGGGAUACUAGAAGGCGUGAUAU
apparent Kd [1]: 19.3 nM
apparent Kd [2]: 10.3 nM

GAGAGGCGCUAGAAGGCACGCGUUCGGAUUGAGUGAGGAUAUAGUCCUCUGCCACAUGAGGAUCACCCAUGUAGUUUGAUAGAG
apparent Kd [1]: 6.28 nM
apparent Kd [2]: 6.12 nM

AAAUCUAACGAGAAGGGAGUGGCCGGCCACUUAGCAGACAUGAGGAUCACCCAUGUGAAGAUCACUCAGGAUAUCGAUAAUCCA
apparent Kd [1]: 24.9 nM
apparent Kd [2]: 22.7 nM

CGACUAACGUGAGGAUAUAGUCCGGAAAGACAUUUUCGUCAAGACAUGAGGAUCACCCAUGUCCUCUAGAAGGCACUCGGAACA
apparent Kd [1]: 45.1 nM
apparent Kd [2]: 30.5 nM

UAGACGCACAAACAUGAGGAUCACCCAUGUGUACAGACGCUGCAGGAUAUCCUCUGAAGUUAGUAGGAGAAGGGCAAACAACCU
apparent Kd [1]: 44.5 nM
apparent Kd [2]: 27.3 nM

CCUCCUUGUACGGCCGCCACUGCAUCUCUGGAUACUCCGAUAAUACAUGAGGAUCACCCAUGUUACAGGACCGGGUAUAUAUUAC
apparent Kd [7]: 15 nM
apparent Kd [8]: 16 nM

CGACCGCACGAGAAGGCUAGACAGCGGCGAUCUAGAGGAUAUCGACAUUCAACAUGAGGAUCACCCAUGUGAUUCCAACAAGCU
apparent Kd [3]: 57.8 nM
apparent Kd [4]: 69.6 nM

GUGAGACAUGAGGAUCACCCAUGUAAGGAUAUUGCCUCGACCAUAUAAACAUAUCGGACAAGAAGGUACAGGAG
apparent Kd [3]: 37.8 nM
apparent Kd [4]: 29.1 nM

GGGCGUGGAGUAGGAUAUCCUGUAUACAUGAGGAUCACCCAUGUACAUAUCUAGUAUUACCGUUUGGAGAAGGACUGUUGGGCU
apparent Kd [1]: 11.5 nM
apparent Kd [2]: 9.71 nM

CUUCAACAUGAGGAUCACCCAUGUAAGGAUAUCUGCCUCACAGCACCAAAGUGCGGGAAGAGAAGGUACGUAGU
apparent Kd [3]: 15.4 nM
apparent Kd [4]: 14.5 nM

UUAUAGGAAGGAUAUACAUGAGGAUCACCCAUGUUCAAACCAACGCACUAUCAUAAAUGUAGAAGGACCAACCC
apparent Kd [3]: 11.9 nM
apparent Kd [4]: 10.1 nM

GCUACACAGGACCGUACUAAGGAUUCGCCUCGAGGACCGGUACGGCCGCCACUCGUUGCGCGACAUGAGGAUCACCCAUGUGUUC
apparent Kd [9]: 46 nM
apparent Kd [10]: 36.7 nM

CGCAAACUAGGAUAUACAGGGCGAAAACGUUUACUUGGAUAACAUGAGGAUCACCCAUGUAGAAGGAGUUCUUA
apparent Kd [3]: 28.9 nM
apparent Kd [4]: 160 nM

AAACUCCGCAAGAAGGGUAUUCAAUGAAGUUGUACAGGAUAUUGGCGCAGACAUGAGGAUCACCCAUGUAAGUUCUUCAUGGUU
apparent Kd [3]: 125 nM
apparent Kd [4]: 120 nM

CAGUCUCUAGCGGCCGCCACUGUUCUGCUGGUGCUGCUGAACGAACAUGAGGAUCACCCAUGUCUCAGGACCGGGCUUCAGACUC
apparent Kd [7]: 26.1 nM
apparent Kd [8]: 26.9 nM

AAUAUGUAAGGAUAUACUGAAAUAAUAAUAAUAAUAAAUGAGUAGAAGGAACAUGAGGAUCACCCAUGUGAAAC
apparent Kd [3]: 8.71 nM
apparent Kd [4]: 8.07 nM

CGGUGAUUCGUAGGAUAUGUAUGAAGCUAGAGAACAGAAGGACGUCGCUACAAAAUUCAAAAUUACAUGAGGAUCACCCAUGUA
apparent Kd [1]: 25.2 nM
apparent Kd [2]: 16.4 nM

CGUCAACAUGAGGAUCACCCAUGUUUCGAUACCAGUGACCCUCUCCACCCUUGGCAGCGAGCGCCCGCGCCUGAUAAAUCUUCUA
apparent Kd [5]: 12.1 nM
apparent Kd [6]: 14.2 nM

UGAAAACCGUCAUAAACAAACAUGAGGAUCACCCAUGUAGCUAAGGAUAUUGACAAACAAAGACUCAAGAAGGUAGAACCUACA
apparent Kd [3]: 7.99 nM
apparent Kd [4]: 7.26 nM

CGGGACAUGAGGAUCACCCAUGUACGAUCCCGAGGACCGGUACGGCCGCCACUCGCUAGCGUUGAGUCGCGACUUUCAUAACUAA
apparent Kd [7]: 74.4 nM
apparent Kd [8]: 43.3 nM

UUAUAUCUUUAGGAUAUGCUGUGUCGGCAACUAGCAGAAGGAAAGACAUGAGGAUCACCCAUGUUGGUGCGUUC
apparent Kd [3]: 58.8 nM
apparent Kd [4]: 249 nM

CCUAGACAAGAGAAGGUUGAGAAGAAACUUUGCAAAGGAUAUCUAAACAUGAGGAUCACCCAUGUCGAUAUAUGGGUAGGCGAA
apparent Kd [3]: 102 nM
apparent Kd [4]: 91.4 nM

UUUAGUCAAUCGGCCGCCACUGACAUGAGGAUCACCCAUGUAGGUAAGGAUCAACCUCGAAAGUACAGGACCGGGAUUCGCCUCU
apparent Kd [9]: 53.3 nM
apparent Kd [10]: 84 nM
